Columns and labels:
[1] = Oral bioavailability in dog; type: ADME, organism-based, Canis lupus familiaris; details: in vivo
Outline: (§1)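 Pharmacokinetics from six animals per species: three dosed iv and three dosed po.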

[2] = target: T1, GABA-A receptor; alpha-3/beta-3/gamma-2 (Homo sapiens, UniProt P18507+P28472+P34903); assay: Displacement of [3H]Ro-151788 from recombinant human GABA-Aalpha3 receptor plus beta3gamma2; type: protein-complex assay
T1 sequence (P18507 whole entry): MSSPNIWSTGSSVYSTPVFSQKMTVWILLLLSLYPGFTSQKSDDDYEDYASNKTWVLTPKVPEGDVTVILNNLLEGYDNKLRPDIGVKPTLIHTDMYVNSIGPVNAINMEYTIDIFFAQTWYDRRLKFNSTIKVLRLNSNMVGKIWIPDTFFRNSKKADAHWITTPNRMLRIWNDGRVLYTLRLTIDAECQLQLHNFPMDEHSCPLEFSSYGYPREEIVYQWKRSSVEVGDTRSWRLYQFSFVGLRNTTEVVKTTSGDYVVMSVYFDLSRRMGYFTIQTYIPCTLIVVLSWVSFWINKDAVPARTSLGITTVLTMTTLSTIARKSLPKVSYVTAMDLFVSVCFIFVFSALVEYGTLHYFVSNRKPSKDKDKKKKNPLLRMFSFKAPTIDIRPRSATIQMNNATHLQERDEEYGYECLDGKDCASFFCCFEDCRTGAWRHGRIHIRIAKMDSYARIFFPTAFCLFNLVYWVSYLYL
T1 sequence (P28472 whole entry): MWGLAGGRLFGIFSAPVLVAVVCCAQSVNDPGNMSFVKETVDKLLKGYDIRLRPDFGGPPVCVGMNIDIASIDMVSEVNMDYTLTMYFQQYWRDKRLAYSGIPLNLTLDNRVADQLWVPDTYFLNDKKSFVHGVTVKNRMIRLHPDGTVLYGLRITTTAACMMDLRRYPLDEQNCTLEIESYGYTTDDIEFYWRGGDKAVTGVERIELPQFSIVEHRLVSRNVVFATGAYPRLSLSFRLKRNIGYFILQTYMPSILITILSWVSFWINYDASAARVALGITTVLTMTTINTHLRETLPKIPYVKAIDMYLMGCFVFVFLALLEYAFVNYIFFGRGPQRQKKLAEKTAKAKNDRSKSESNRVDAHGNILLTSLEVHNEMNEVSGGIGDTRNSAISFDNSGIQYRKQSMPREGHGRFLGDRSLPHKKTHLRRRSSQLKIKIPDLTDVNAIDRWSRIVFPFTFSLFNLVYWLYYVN
T1 sequence (P34903 whole entry): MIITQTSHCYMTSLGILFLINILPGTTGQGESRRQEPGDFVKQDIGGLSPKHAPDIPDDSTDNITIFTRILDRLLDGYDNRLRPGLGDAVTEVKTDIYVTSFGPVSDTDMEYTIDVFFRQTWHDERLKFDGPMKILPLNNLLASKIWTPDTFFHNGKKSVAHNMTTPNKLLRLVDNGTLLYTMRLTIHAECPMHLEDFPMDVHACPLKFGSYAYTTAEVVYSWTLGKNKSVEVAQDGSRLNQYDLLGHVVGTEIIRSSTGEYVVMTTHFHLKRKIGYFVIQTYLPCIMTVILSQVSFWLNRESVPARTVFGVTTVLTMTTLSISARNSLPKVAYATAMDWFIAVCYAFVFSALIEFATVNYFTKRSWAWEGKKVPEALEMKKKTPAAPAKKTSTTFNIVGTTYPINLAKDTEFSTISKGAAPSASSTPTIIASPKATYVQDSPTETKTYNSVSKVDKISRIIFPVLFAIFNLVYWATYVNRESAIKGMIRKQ
Outline: (§2)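 Benzodiazepine-site binding on stably transfected αxβ3γ2 receptors (x = 1, 2, 3 or 5). Inhibition curves run with [3H]Ro15-1788 at roughly twice its Kd. Ki derived by Cheng-Prusoff equation. Mean of three to six determinations.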

[3] = target: GABA-A receptor; alpha-3/beta-3/gamma-2 (Homo sapiens) (UniProt P18507+P28472+P34903); assay: Efficacy against recombinant human GABA-Aalpha3 plus beta-3-gamma-2 expressed in L(tk-) cells by whole cell patch clamp method relative to chlordiazepoxide; type: functional, cell-based
Outline: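 Whole-cell patch clamp on αxβ3γ2 receptors stably expressed in L(tk-) cells, measuring the effect on current evoked by an EC20-equivalent of GABA. Reported relative to full agonist chlordiazepoxide (=1.0), or as direct percent modulation of the EC20 control, with inverse agonism given as percent. Mean of at least four independent experiments.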

[4] = target: T2, GABA-A receptor; alpha-2/beta-3/gamma-2 (Homo sapiens, UniProt P18507+P28472+P47869); assay: Displacement of [3H]Ro-151788 from recombinant human GABA-Aalpha2 receptor plus beta3gamma2; type: protein-complex assay; outline: as §2
T2 sequence (P18507 whole entry): T1 sequence (P18507 whole entry)
T2 sequence (P28472 whole entry): T1 sequence (P28472 whole entry)
T2 sequence (P47869 whole entry): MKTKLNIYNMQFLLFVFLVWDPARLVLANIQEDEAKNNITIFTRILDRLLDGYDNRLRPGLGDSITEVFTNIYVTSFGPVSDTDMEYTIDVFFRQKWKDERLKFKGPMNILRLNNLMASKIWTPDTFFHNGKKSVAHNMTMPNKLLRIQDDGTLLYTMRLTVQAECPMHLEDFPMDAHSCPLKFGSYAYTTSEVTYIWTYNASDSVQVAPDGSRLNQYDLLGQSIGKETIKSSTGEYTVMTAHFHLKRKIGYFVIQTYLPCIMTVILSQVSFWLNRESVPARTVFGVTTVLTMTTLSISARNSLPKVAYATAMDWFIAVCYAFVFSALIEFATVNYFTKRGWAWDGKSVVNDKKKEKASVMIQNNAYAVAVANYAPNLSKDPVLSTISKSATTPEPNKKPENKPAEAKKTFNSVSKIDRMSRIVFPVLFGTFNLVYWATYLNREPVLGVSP

[5] = Half life in dog; type: ADME, organism-based, Canis lupus familiaris; details: in vivo; outline: as §1
[6] = Stability in rat assessed as liver microsomal turnover; type: ADME, Microsome; details: liver microsomes, read-out: Stability
Outline: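 Test compound at 1 µM, with diazepam as control, incubated 0.25 h with pooled liver microsomes at 0.5 mg/mL protein. Compound remaining quantified by LC/MS/MS. Turnover is the mean of three determinations.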

[7] = Plasma clearance in dog; type: ADME, organism-based, Canis lupus familiaris; outline: as §1
[8] = target: T3, GABA-A receptor; alpha-1/beta-3/gamma-2 (Homo sapiens, UniProt P14867+P18507+P28472); assay: Displacement of [3H]Ro-151788 from recombinant human GABA-Aalpha1 receptor plus beta3gamma2; type: protein-complex assay; outline: as §2
T3 sequence (P14867 whole entry): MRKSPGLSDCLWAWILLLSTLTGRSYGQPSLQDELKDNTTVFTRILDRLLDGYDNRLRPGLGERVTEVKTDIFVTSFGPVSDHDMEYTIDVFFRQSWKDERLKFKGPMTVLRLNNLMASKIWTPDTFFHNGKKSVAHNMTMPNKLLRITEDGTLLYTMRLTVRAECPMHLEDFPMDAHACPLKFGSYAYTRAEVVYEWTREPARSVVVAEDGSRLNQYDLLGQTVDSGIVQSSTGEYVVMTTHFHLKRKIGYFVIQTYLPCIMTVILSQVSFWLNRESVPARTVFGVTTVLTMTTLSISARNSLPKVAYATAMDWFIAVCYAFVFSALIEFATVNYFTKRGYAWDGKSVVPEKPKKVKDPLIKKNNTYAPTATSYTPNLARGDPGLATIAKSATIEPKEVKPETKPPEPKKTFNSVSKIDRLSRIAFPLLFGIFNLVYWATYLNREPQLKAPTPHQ
T3 sequence (P18507 whole entry): T1 sequence (P18507 whole entry)
T3 sequence (P28472 whole entry): T1 sequence (P28472 whole entry)

[9] = Plasma clearance in Rhesus monkey; type: ADME, organism-based, Macaca mulatta; outline: as §1

**Q.** Which results are given for `Fc1cnc(-c2cc(-c3ccc(F)c(-c4ncc(F)cc4F)c3)cnn2)c(F)c1`?
**A.** bioavailability [1]: 40%; Ki [2]: 8.5 nM; Efficacy [3]: 0.44; Ki [4]: 10.9 nM; half-life [5]: 15 h; metabolised [6]: 3%; clearance [7]: 3.9 mL/min/kg; Ki [8]: 1.5 nM

**Q.** For `Fc1cnc(-c2cc(-c3cnnc(-c4c(F)cncc4F)c3)ccc2F)c(F)c1`, which bioavailability [1] is on record?
**A.** Its bioavailability is 72%.

**Q.** What about the Ki [2] of the same compound?
**A.** The Ki was 6.3 nM.

**Q.** What about the Efficacy [3] of the same compound?
**A.** The Efficacy was 0.39.

**Q.** What about the clearance [9] of the same compound?
**A.** Its clearance is 6 mL/min/kg.

**Q.** And the half-life [5]?
**A.** The half-life was 3.9 h.

**Q.** What about the metabolised [6] of the same compound?
**A.** Its metabolised is 5%.

**Q.** What about the clearance [7] of the same compound?
**A.** Its clearance is 17 mL/min/kg.

**Q.** What about the Ki [8] of the same compound?
**A.** Its Ki is 1.8 nM.

**Q.** What does the source list for `Fc1cnc(-c2cc(-c3cnnc(-c4c(F)cc(F)cc4F)c3)ccc2F)c(F)c1`?
**A.** Ki [2]: 5 nM; Efficacy [3]: 0.4; Ki [4]: 4.6 nM; metabolised [6]: 4%; Ki [8]: 2.6 nM

**Q.** Which Ki [2] does the source give for `Fc1cnc(-c2cc(-c3ccc(F)c(-c4ncccc4F)c3)cnn2)c(F)c1` here?
**A.** Its Ki is 2 nM.

**Q.** What about the Efficacy [3] of the same compound?
**A.** Its Efficacy is 0.7.

**Q.** And the metabolised [6]?
**A.** Its metabolised is under 5%.

**Q.** And the Ki [8]?
**A.** Its Ki is 0.5 nM.

— ChEMBL document CHEMBL1146073, “A pyridazine series of alpha2/alpha3 subtype selective GABA A agonists for the treatment of anxiety” (J Med Chem, 2006)
